Active and inactive are the calls of the source. No cut-off for these calls is given here.
Experiments:
[1] = target: Glutamate NMDA receptor; Grin1/Grin2a (Rattus norvegicus, UniProt P35439+Q00959); assay: Antagonist activity at rat recombinant NR1-NR2A receptor expressed in Xenopus oocytes at holding potential of -40mV by two-electrode voltage-clamp electrophysiology; format: functional, cell-based, Oocyte; conditions: read-out: IC50
Method in brief: (§1)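 Oocytes expressing rat NR1-1a with NR2A, NR2B, NR2C or NR2D, clamped at −40 mV in Ba2+/HEPES recording solution pH 7.4, 23°C. Current evoked by 100 μM glutamate plus 30 μM glycine. Final DMSO 0.05-0.5%, 5-7 inhibitor concentrations, ≥4 oocytes each. IC50 from Hill fit of normalized mean composite data. […] Some NR2A oocytes given BAPTA-AM or K-BAPTA.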

[2] = target: Glutamate NMDA receptor; Grin1/Grin2b (Rattus norvegicus, UniProt P35439+Q00960); assay: Antagonist activity at rat recombinant NR1-NR2B receptor expressed in Xenopus oocytes at holding potential of -40mV by two-electrode voltage-clamp electrophysiology; format: functional, cell-based, Oocyte; conditions: read-out: IC50; method in brief: as §1
Sequence of Glutamate NMDA receptor; Grin1/Grin2b (Q00960 whole entry, other chains not shown): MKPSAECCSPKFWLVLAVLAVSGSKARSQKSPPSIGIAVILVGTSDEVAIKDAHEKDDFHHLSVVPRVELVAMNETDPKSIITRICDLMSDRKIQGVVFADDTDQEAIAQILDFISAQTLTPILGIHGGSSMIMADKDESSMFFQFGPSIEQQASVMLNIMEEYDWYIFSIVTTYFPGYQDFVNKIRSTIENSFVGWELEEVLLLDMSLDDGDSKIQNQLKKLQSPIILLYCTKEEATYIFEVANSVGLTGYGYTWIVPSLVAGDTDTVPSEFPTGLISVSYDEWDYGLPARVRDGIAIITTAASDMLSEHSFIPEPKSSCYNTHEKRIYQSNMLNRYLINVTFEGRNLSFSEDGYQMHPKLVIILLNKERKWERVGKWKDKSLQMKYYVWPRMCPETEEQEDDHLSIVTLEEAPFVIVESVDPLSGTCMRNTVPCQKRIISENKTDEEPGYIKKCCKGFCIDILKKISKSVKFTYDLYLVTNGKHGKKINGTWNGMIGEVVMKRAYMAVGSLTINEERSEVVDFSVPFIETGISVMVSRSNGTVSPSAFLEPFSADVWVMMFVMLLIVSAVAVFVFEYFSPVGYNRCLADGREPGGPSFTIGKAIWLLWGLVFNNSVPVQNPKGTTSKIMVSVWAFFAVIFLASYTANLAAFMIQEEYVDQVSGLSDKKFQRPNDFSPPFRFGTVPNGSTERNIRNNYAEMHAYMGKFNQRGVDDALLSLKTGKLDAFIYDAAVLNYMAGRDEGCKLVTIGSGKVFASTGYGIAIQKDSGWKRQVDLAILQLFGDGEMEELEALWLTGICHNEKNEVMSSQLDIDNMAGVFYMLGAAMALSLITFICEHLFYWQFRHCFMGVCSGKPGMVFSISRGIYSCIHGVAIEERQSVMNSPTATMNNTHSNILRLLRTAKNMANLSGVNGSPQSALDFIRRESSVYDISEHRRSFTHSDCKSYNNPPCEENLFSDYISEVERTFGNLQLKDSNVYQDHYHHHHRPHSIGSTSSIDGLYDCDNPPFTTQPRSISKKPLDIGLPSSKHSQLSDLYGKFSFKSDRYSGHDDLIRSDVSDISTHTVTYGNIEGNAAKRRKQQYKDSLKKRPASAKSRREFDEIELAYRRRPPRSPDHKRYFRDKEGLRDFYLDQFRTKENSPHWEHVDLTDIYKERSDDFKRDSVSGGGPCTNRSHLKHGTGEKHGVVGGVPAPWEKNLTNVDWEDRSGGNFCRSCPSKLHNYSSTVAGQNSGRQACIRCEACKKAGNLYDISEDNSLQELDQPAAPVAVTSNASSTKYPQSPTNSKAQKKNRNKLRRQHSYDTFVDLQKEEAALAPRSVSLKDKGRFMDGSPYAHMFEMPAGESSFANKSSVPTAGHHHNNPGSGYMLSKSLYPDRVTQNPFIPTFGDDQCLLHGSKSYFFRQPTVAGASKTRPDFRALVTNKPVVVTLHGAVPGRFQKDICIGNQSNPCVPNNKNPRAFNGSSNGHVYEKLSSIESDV

[3] = target: Glutamate NMDA receptor; Grin1/Grin2c (Rattus norvegicus, UniProt P35439+Q00961); assay: Antagonist activity at rat recombinant NR1-NR2C receptor expressed in Xenopus oocytes at holding potential of -40mV by two-electrode voltage-clamp electrophysiology; format: functional, cell-based, Oocyte; method in brief: as §1
[4] = target: Ionotropic glutamate receptor NMDA 1/2D (Rattus norvegicus, UniProt P35439+Q62645); assay: Antagonist activity at rat recombinant NR1-NR2D receptor expressed in Xenopus oocytes at holding potential of -40mV by two-electrode voltage-clamp electrophysiology; format: functional, cell-based, Oocyte
Method in brief: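 Oocytes expressing rat NR1-1a with NR2A, NR2B, NR2C or NR2D, clamped at −40 mV in Ba2+/HEPES recording solution pH 7.4, 23°C. Current evoked by 100 μM glutamate plus 30 μM glycine. Final DMSO 0.05-0.5%, 5-7 inhibitor concentrations, ≥4 oocytes each. IC50 from Hill fit of normalized mean composite data. Some NR2A oocytes given BAPTA-AM or K-BAPTA.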

Glutamate receptor 1 = Glutamate receptor 1 (Rattus norvegicus, UniProt P19490); assay: Antagonist activity at rat recombinant GLuR1 expressed in Xenopus oocytes assessed as inhibition of glutamate-induced current by two-electrode voltage-clamp electrophysiology; format: functional, cell-based, Oocyte
Sequence of Glutamate receptor 1 (P19490 whole entry, the tested form may be a part): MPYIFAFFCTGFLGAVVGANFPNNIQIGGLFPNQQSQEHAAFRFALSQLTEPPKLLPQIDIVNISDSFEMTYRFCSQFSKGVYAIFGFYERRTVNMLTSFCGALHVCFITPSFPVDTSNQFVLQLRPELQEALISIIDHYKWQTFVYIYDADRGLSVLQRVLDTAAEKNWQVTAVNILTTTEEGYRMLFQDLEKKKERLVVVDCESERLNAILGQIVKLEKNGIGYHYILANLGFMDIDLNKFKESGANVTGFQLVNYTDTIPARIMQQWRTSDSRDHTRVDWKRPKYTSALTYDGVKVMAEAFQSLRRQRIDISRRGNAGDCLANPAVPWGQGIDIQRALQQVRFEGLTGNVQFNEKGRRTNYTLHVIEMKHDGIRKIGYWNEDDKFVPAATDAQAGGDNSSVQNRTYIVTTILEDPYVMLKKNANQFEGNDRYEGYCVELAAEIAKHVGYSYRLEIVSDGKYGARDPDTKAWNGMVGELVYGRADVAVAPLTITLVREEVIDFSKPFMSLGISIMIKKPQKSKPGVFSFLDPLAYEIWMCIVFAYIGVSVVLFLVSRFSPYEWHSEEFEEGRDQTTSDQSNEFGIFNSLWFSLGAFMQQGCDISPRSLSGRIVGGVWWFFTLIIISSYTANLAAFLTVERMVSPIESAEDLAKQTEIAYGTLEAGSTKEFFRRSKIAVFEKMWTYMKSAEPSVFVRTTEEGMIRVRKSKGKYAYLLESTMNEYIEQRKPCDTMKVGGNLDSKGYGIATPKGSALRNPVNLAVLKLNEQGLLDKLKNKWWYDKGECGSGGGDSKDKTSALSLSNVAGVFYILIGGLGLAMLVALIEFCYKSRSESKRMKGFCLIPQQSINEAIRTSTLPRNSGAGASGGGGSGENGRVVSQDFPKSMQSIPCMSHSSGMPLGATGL
Method in brief: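 Two-electrode voltage clamp at −40 mV on Xenopus oocytes expressing rat GluR1, perfused with 90 NaCl, 1.0 KCl, 0.5 BaCl2, 0.005 EDTA, 10 HEPES (mM), pH 7.4, 23°C; activated by 100 μM glutamate. From 20 mM DMSO stocks, 5-7 concentrations, ≥4 oocytes each. Hill fit to mean composite curves normalized to control, minimum usually fixed at 0. Response >75% at 100 μM reported as >300 μM.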

[5] = target: Glutamate receptor ionotropic, kainate 2 (Rattus norvegicus, UniProt P42260); assay: Antagonist activity at rat recombinant GLuR6 expressed in Xenopus oocytes assessed as inhibition of glutamate-induced current by two-electrode voltage-clamp electrophysiology; format: functional, cell-based; conditions: oocyte
Sequence of Glutamate receptor ionotropic, kainate 2 (P42260 whole entry): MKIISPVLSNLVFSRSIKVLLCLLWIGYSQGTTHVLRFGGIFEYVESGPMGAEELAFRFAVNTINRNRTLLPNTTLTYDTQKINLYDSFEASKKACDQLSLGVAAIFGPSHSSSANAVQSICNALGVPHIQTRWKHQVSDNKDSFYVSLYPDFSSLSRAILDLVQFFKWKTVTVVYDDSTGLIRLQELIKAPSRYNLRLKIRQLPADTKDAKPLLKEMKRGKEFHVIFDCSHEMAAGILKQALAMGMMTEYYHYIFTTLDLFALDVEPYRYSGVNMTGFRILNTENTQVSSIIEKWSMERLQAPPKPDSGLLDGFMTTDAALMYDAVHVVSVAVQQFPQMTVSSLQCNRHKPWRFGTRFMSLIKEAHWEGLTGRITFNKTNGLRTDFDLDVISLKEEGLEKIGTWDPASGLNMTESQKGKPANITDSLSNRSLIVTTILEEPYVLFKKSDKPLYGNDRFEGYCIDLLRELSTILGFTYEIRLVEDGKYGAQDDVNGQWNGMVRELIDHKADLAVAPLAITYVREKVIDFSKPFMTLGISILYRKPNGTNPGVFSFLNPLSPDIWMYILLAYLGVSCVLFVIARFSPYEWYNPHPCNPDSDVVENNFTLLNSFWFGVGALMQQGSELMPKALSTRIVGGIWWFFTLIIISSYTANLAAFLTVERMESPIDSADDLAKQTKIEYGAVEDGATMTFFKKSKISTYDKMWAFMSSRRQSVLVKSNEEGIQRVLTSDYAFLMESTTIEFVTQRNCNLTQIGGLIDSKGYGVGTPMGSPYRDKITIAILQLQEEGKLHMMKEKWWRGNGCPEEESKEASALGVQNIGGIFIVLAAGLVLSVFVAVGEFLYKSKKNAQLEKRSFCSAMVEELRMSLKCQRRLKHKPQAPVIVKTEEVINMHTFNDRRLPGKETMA
Method in brief: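 Rat GluR6 expressed in Xenopus oocytes, pretreated with 10 μM concanavalin A for 10 min, then activated by 100 μM glutamate. Cells were held at −40 mV in 90 mM NaCl, 1.0 KCl, 0.5 BaCl2, 0.005 EDTA and 10 HEPES, pH 7.4, at 23°C. Compounds were diluted from 20 mM DMSO stocks, final DMSO 0.05-0.5%. Concentration-effect curves were recorded.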

Rattus norvegicus [6] = species on record: Rattus norvegicus; assay: Selectivity ratio of IC50 for rat recombinant GLuR1 to IC50 for rat recombinant NR1-NR2D receptor
Method in brief: (§2)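 Ratio of fitted IC50 values, either NR2A/NR2D or GluR1/NR2D, from two-electrode voltage-clamp Hill fits in oocytes. Where noted, calculated from IC50 values rounded to the nearest μM.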

Rattus norvegicus [7] = species on record: Rattus norvegicus; assay: Selectivity ratio of IC50 for rat recombinant NR1-NR2A receptor to IC50 for rat recombinant NR1-NR2D receptor; method in brief: as §2
[8] = target: T1, Ionotropic glutamate receptor NMDA 1/2D (Rattus norvegicus) (UniProt P35439+Q62645); assay: Antagonist activity at rat recombinant NR1-NR2D receptor expressed in Xenopus oocytes at 10 uM at holding potential of -40mV by two-electrode voltage-clamp electrophysiology; format: functional, cell-based; conditions: Oocyte
[9] = target: T1, Ionotropic glutamate receptor NMDA 1/2D (Rattus norvegicus); assay: Antagonist activity at rat recombinant NR1-NR2D receptor expressed in Xenopus oocytes at 10 uM at holding potential of +40mV by two-electrode voltage-clamp electrophysiology; format: functional, cell-based; conditions: Oocyte
[10] = target: T1, Ionotropic glutamate receptor NMDA 1/2D (Rattus norvegicus); assay: Antagonist activity at rat recombinant NR1-NR2D receptor expressed in Xenopus oocytes at 30 uM at holding potential of -40mV by two-electrode voltage-clamp electrophysiology in presence of up to 1000/300 uM of glutamate/glycine; format: functional, cell-based; conditions: Oocyte
Method in brief: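 NR1/NR2D oocytes held at −40 mV. Inhibition by 30 μM compound was compared with glutamate/glycine at 100/30 μM and raised to 1000/300 μM, to test whether higher agonist surmounts block. n=4.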

Sequence of Glutamate NMDA receptor; Grin1/Grin2a (Q00959 whole entry, other chains not shown): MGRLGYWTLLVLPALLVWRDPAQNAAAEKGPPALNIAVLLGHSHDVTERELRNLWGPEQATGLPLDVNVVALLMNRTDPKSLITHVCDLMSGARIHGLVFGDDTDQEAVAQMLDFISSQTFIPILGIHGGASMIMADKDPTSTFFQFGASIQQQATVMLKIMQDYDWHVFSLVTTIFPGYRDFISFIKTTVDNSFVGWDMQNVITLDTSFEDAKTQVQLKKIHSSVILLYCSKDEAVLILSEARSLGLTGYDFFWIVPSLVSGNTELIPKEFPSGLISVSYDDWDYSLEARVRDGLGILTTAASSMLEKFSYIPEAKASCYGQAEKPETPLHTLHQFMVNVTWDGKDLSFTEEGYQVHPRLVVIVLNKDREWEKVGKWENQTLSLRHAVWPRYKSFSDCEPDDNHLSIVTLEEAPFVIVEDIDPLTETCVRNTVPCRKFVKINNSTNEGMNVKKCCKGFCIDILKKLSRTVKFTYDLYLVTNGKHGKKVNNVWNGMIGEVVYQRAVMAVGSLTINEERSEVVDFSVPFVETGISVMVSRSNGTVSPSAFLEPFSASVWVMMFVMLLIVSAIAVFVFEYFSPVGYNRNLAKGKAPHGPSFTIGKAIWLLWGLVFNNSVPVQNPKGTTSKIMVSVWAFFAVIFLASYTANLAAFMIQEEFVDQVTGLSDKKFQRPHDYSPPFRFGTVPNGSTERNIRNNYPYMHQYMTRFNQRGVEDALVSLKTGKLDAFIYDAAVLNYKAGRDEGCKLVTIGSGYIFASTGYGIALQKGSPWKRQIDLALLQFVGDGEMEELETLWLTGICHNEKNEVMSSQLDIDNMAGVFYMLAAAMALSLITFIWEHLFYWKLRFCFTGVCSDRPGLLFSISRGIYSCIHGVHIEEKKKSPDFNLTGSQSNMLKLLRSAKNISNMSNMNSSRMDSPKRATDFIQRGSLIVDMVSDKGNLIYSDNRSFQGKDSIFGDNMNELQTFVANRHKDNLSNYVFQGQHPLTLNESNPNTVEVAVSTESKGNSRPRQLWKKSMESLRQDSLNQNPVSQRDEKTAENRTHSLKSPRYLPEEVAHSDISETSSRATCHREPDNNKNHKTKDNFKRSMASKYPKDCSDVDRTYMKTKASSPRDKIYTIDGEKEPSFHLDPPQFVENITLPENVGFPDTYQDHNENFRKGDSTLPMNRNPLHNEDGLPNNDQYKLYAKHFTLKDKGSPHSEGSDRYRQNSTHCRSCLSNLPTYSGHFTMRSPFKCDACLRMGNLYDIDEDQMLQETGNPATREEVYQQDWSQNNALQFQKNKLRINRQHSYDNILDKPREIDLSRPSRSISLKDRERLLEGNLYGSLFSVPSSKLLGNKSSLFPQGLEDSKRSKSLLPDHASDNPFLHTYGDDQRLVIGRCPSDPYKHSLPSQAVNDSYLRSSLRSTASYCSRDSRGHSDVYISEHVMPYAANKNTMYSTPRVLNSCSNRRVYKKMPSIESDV

SMILES	IC50 [1] [µM]	IC50 [2] [µM]	IC50 [3] [µM]	IC50 [4] [µM]	IC50 (Glutamate receptor 1) [µM]	IC50 [5]	Ratio IC50 (Rattus norvegicus [6])	Ratio IC50 (Rattus norvegicus [7])	Activity [8]	Activity [9]	Activity [10]
COc1ccc(-n2c(/C=C/c3ccc([N+](=O)[O-])cc3)nc3ccccc3c2=O)cc1	> 300	98	181	221	> 300	Not Active	–	–	–	–	–
O=C(O)c1cccc(-n2c(/C=C/c3cccc([N+](=O)[O-])c3)nc3ccccc3c2=O)c1	100	69	19	15	32	Not Active	–	–	–	–	–
COc1ccccc1-n1c(/C=C/c2cccc([N+](=O)[O-])c2)nc2ccccc2c1=O	> 300	–	> 300	> 300	> 300	Not Active	1	–	–	–	–
O=C(O)c1cccc(-n2c(/C=C/c3ccc([N+](=O)[O-])cc3)nc3ccccc3c2=O)c1	135	177	33	27	> 300	Not Active	–	–	–	–	–
COc1cccc(-n2c(/C=C/c3ccc([N+](=O)[O-])cc3)nc3ccccc3c2=O)c1	> 300	–	> 300	> 300	> 300	Not Active	1	–	–	–	–
COc1ccccc1-n1c(/C=C/c2ccc([N+](=O)[O-])cc2)nc2ccccc2c1=O	> 300	> 300	> 300	290	> 300	Not Active	1	> 1	–	–	–
COc1ccc(-n2c(/C=C/c3ccccc3[N+](=O)[O-])nc3ccccc3c2=O)cc1	> 300	–	143	125	223	Not Active	–	–	–	–	–
COc1cccc(-n2c(/C=C/c3ccccc3[N+](=O)[O-])nc3ccccc3c2=O)c1	> 300	–	> 300	> 300	> 300	Not Active	1	–	–	–	–
COc1ccccc1-n1c(/C=C/c2ccccc2[N+](=O)[O-])nc2ccccc2c1=O	4	7	4	5	14	Not Active	–	–	–	–	–
COc1cccc(-n2c(/C=C/c3cccc([N+](=O)[O-])c3)nc3ccccc3c2=O)c1	> 300	262	205	186	> 300	Not Active	2	2	–	–	–
O=C(O)c1ccc(-n2c(/C=C/c3ccc([N+](=O)[O-])cc3)nc3ccccc3c2=O)cc1	64	93	15	15	> 300	Not Active	–	–	–	–	–
O=C(O)c1ccccc1-n1c(/C=C/c2cccc([N+](=O)[O-])c2)nc2ccccc2c1=O	> 300	235	258	148	> 300	Not Active	–	–	–	–	–
O=C(O)c1ccc(-n2c(/C=C/c3cccnc3)nc3ccc(I)cc3c2=O)cc1	26	31	6	4	61	–	15	7	–	–	–
COc1ccc2nc(/C=C/c3cccc([N+](=O)[O-])c3)n(-c3cccc(C(=O)O)c3)c(=O)c2c1	208	> 300	24	13	289	–	22	16	–	–	–
O=C(O)c1ccc(-n2c(/C=C/c3cccc([N+](=O)[O-])c3)nc3ccc(-c4ccccc4)cc3c2=O)cc1	11	3	2	2	5	–	3	6	–	–	–
O=C(O)c1ccc(-n2c(/C=C/c3cccc([N+](=O)[O-])c3)nc3c(Cl)cccc3c2=O)cc1	56	243	12	9	87	–	10	6	–	–	–
O=C(O)c1cccc(-n2c(/C=C/c3ccccc3[N+](=O)[O-])nc3ccccc3c2=O)c1	17	20	8	7	5	Not Active	–	–	–	–	–
COc1ccccc1-n1c(/C=C/c2cccnc2)nc2ccc(I)cc2c1=O	31	30	3	3	199	–	66	10	–	–	–
O=C(O)c1ccc(-n2c(/C=C/c3cccc([N+](=O)[O-])c3)nc3ccccc3c2=O)cc1	21	30	12	9	32	Not Active	–	–	Active	Active	Active
O=C(O)c1ccc(-n2c(/C=C/c3ccc(OC(F)F)cc3)nc3ccccc3c2=O)cc1	73	89	33	22	208	–	9	3	–	–	–
O=C(O)c1ccc(-n2c(/C=C/c3cccc([N+](=O)[O-])c3)nc3c(Cl)cc(Cl)cc3c2=O)cc1	224	109	16	10	> 300	–	30	22	–	–	–
O=C(O)c1ccc(-n2c(/C=C/c3ccccc3[N+](=O)[O-])nc3ccccc3c2=O)cc1	11	17	8	–	–	Not Active	–	–	–	–	–
O=C(O)c1ccc(-n2c(/C=C/c3cccc([N+](=O)[O-])c3)nc3ccc(I)cc3c2=O)cc1	18	6	1	0.6	31	–	52	18	–	–	–
Cc1ccccc1-n1c(/C=C/c2cccnc2)nc2ccc(I)cc2c1=O	> 300	156	70	25	83	–	3	> 12	–	–	–
O=C(O)c1ccccc1-n1c(/C=C/c2ccc([N+](=O)[O-])cc2)nc2ccccc2c1=O	> 300	197	> 300	278	> 300	Not Active	–	–	–	–	–
COc1ccc(-n2c(/C=C/c3cccc([N+](=O)[O-])c3)nc3ccccc3c2=O)cc1	> 300	> 300	152	168	178	Not Active	–	–	–	–	–

Source: ChEMBL document CHEMBL1212913, “Quinazolin-4-one derivatives: A novel class of noncompetitive NR2C/D subunit-selective N-methyl-D-aspartate receptor antagonists” (J Med Chem, 2010)
